Results from ChEMBL document CHEMBL1149434 (J Med Chem, 2006).
Activity calls are given as the source filed them. No cut-off for these calls is given here.

Legend:
[1] = tested on: Peritoneal macrophage cell; test: Ability to suppress TNFalpha production by LPS-activated peritoneal macrophages form C57BL/6 mice at 4 ug/ml; assay type: functional, cell-based; settings: Mus musculus
[2] = tested on: Peritoneal macrophage cell; test: Ability to suppress TNFalpha production by LPS-activated peritoneal macrophages form C57BL/6 mice at 8 ug/ml; assay type: functional, Mus musculus
[3] = tested on: RAW264.7; test: Ability to suppress the production of reactive oxygen intermediates by activated RAW 264.7 macrophages from BALB/c mice at 4 ug/ml; assay type: functional
Method in brief: (§1)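 RAW 264.7 cells were grown in DMEM with 5% FCS and LPS-activated (1 µg/mL, 24 h). Cells (5 × 10^5 in 0.5 mL) were incubated 24 h with cannabinoids dissolved in ethanol and diluted in Hanks. Luminol and zymosan were then added and chemiluminescence was read immediately. Mean ± SD of three pooled experiments.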

[4] = tested on: Peritoneal macrophage cell; test: Ability to suppress […] production by LPS-activated peritoneal macrophages form C57BL/6 mice at 8 ug/ml; assay type: functional, cell-based; settings: Mus musculus
Method in brief: (§2)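 Elicited peritoneal macrophages were prepared as for TNF. They were exposed to ethanol-dissolved cannabinoids diluted in DMEM, plus LPS 1 µg/mL, for 24 h. Nitrite in 100 µL supernatant was mixed with an equal volume of Griess reagent for 10 min at room temperature and read at 550 nm. Values came from a nitrite standard curve. Mean ± SD of three pooled experiments.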

[5] = tested on: RAW264.7; test: Ability to suppress the production of reactive oxygen intermediates by activated RAW 264.7 macrophages from BALB/c mice at 8 ug/ml; assay type: functional, Mus musculus; method in brief: as §1
[6] = target: Cannabinoid receptor 1 (Rattus norvegicus, UniProt P20272); test: Displacement of [3H]HU243 from CB1 receptor in Sabra rat brain
[7] = tested on: Peritoneal macrophage cell; test: Ability to suppress […] production by LPS-activated peritoneal macrophages form C57BL/6 mice at 4 ug/ml; assay type: functional, cell-based; settings: Mus musculus; method in brief: as §2
[8] = tested on: Peritoneal macrophage cell; test: Ability to suppress […] production by LPS-activated peritoneal macrophages form C57BL/6 mice at 1 ug/ml; assay type: functional, cell-based; settings: Mus musculus; method in brief: as §2

Cannabinoid receptor 1, sequence (P20272 whole entry): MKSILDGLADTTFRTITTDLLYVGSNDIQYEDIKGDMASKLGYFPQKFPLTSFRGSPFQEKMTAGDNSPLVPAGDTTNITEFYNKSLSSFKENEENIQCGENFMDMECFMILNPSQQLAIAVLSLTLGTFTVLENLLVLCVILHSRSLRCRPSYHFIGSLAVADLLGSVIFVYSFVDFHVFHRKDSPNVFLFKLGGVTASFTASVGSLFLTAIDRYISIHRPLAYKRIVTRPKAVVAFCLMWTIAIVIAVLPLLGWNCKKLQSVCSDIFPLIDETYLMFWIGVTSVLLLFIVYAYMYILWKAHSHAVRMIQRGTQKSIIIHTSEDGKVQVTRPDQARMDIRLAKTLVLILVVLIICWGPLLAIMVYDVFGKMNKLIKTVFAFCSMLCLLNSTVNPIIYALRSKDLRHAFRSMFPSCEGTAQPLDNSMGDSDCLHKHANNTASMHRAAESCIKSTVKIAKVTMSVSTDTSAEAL

Compound	Activity [1]	Activity [2] [%]	Activity ([3]; Mus musculus)	Activity [4]	Activity [5] [%]	Ki [6] [nM]	Activity [7]	Activity ([2]; Mus musculus)	Activity [3] [%]	Activity ([5]; Mus musculus)	Activity [8]
C=C(C)[C@@H]1CCC(C)=CC1c1c(O)cc(C(C)(C)CCCCCC)cc1O (some centres not stated)	Active	73	Active	Active	60	> 10000	Active	–	–	–	–
C=C(C)[C@@H]1CCC(C)CC1c1c(O)cc(CCCCC)cc1O (some centres not stated)	–	–	–	Active	–	–	Active	–	–	–	–
CCCCCCC(C)(C)c1cc(O)c(C2CC(C)CC[C@H]2C(C)C)c(O)c1 (some centres not stated)	–	–	–	–	25	17	–	inactive	–	–	–
CCCCCc1cc(O)c(C2C=C(C)CC[C@H]2C(C)C)c(O)c1 (some centres not stated)	Active	–	Active	Active	–	> 1000	Active	–	–	–	–
C=C(C)[C@@H]1CCC(C)=C[C@H]1c1c(O)cc(CCCCC)cc1O [CANNABIDIOL]	–	–	–	Active	–	–	Active	Active	12	Active	–
CCCCCc1cc(O)c(C2CC(C)CC[C@H]2C(C)C)c(O)c1 (some centres not stated)	Active	–	Active	Active	–	145	Active	–	–	–	Active
CCCCCCC(C)(C)c1cc(O)c(C2C=C(C)CC[C@H]2C(C)C)c(O)c1 (some centres not stated)	–	–	inactive	–	–	124	–	inactive	–	inactive	–
